In ChEMBL document CHEMBL1146219, “Synthesis and evaluation of novel radioiodinated benzamides for malignant melanoma” (J Med Chem, 2007):

Columns and labels:
[1] = target: Sigma non-opioid intracellular receptor 1 (Cavia porcellus, UniProt Q60492); test: Displacement of [3H](+)-pentazocine from sigma 1 receptor in guinea pig brain membrane; format: cell membranes
In short: (§1)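 Guinea pig brain membranes, incubated in duplicate for 2 h at 25 °C in Tris-HCl pH 8.0. Benzamide 10⁻¹⁰ to […] against 2 nM [³H]-(+)-pentazocine (σ₁) or 2 nM [³H]DTG plus 100 nM (+)-pentazocine (σ₂). Nonspecific binding defined with 1 µM haloperidol. GF/B filtration, bound activity by β-scintillation counting, giving IC50 then Ki. Full curves run only where 10⁻⁵ M inhibited >90%.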

[2] = Displacement of [3H]DTG from sigma 2 receptor in guinea pig brain membrane; format: cell membranes, Cavia porcellus; in short: as §1
[3] = Lipophilicity, log P at pH 7.5; format: physicochemical; settings: buffer
Blood [4] = test: Biodistribution in blood of B16F0 tumor bearing C57BL/6J mouse at 0.37-0.74 MBq, iv after 24 hrs; format: ADME, organism-based; settings: in vivo
In short: (§2)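 Female C57BL/6J mice (15-18 g) were given B16F0 cells subcutaneously in the left flank (0.1 mL of 3 × 10⁶ viable cells/mL in Ca²⁺/Mg²⁺-free PBS) at 6-7 weeks and used after ten days. [¹²³I]benzamide (0.37-0.74 MBq, 100 µL, saline) was injected via the tail vein. Groups of n = 5 were killed by CO₂ and cervical dislocation. Organs were weighed and γ-counted, and the carcass was counted too.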

[5] = Biodistribution in melanoma of B16F0 tumor bearing C57BL/6J mouse at 0.37-0.74 MBq, iv after 1 hr; format: ADME, organism-based, B16-F0; settings: in vivo; in short: as §2
[6] = Biodistribution in melanoma of B16F0 tumor bearing C57BL/6J mouse at 0.37-0.74 MBq, iv after 6 hrs; format: ADME, organism-based, B16-F0; settings: in vivo
In short: (§3)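 Female C57BL/6J mice (15-18 g) carrying s.c. B16F0 flank tumors (0.1 mL of 3 × 10⁶ viable cells per mL in Ca²⁺/Mg²⁺-free PBS, inoculated at 6-7 weeks, used 10 days later). [¹²³I]tracer 0.37-0.74 MBq in saline, 100 µL, tail-vein i.v. Groups of n = 5 killed at 1-72 h. Organs weighed and γ-counted, carcass activity also counted, values as %ID/g.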

[7] = Biodistribution in melanoma of B16F0 tumor bearing C57BL/6J mouse at 0.37-0.74 MBq, iv after 24 hrs; format: ADME, organism-based, B16-F0; settings: in vivo; in short: as §2
[8] = Biodistribution in melanoma of B16F0 tumor bearing C57BL/6J mouse at 0.37-0.74 MBq, iv after 48 hrs; format: ADME, organism-based, B16-F0; settings: in vivo; in short: as §2
[9] = Biodistribution in melanoma of B16F0 tumor bearing C57BL/6J mouse at 0.37-0.74 MBq, iv after 72 hrs; format: ADME, organism-based, B16-F0; settings: in vivo; in short: as §3
Liver [10] = test: Biodistribution in liver of B16F0 tumor bearing C57BL/6J mouse at 0.37-0.74 MBq, iv after 1 hr; format: ADME, organism-based; settings: in vivo; in short: as §2
Liver [11] = test: Biodistribution in liver of B16F0 tumor bearing C57BL/6J mouse at 0.37-0.74 MBq, iv after 6 hrs; format: ADME, organism-based; settings: in vivo; in short: as §2
Liver [12] = test: Biodistribution in liver of B16F0 tumor bearing C57BL/6J mouse at 0.37-0.74 MBq, iv after 24 hrs; format: ADME, organism-based; settings: in vivo; in short: as §2
Liver [13] = test: Biodistribution in liver of B16F0 tumor bearing C57BL/6J mouse at 0.37-0.74 MBq, iv after 48 hrs; format: ADME, organism-based; settings: in vivo; in short: as §2
Liver [14] = test: Biodistribution in liver of B16F0 tumor bearing C57BL/6J mouse at 0.37-0.74 MBq, iv after 72 hrs; format: ADME, organism-based; settings: in vivo; in short: as §2
Kidney [15] = test: Biodistribution in kidney of B16F0 tumor bearing C57BL/6J mouse at 0.37-0.74 MBq, iv after 1 hr; format: ADME, organism-based; settings: in vivo; in short: as §2
Kidney [16] = test: Biodistribution in kidney of B16F0 tumor bearing C57BL/6J mouse at 0.37-0.74 MBq, iv after 6 hrs; format: ADME, organism-based; settings: in vivo; in short: as §2
Kidney [17] = test: Biodistribution in kidney of B16F0 tumor bearing C57BL/6J mouse at 0.37-0.74 MBq, iv after 24 hrs; format: ADME, organism-based; settings: in vivo; in short: as §2
Kidney [18] = test: Biodistribution in kidney of B16F0 tumor bearing C57BL/6J mouse at 0.37-0.74 MBq, iv after 48 hrs; format: ADME, organism-based; settings: in vivo; in short: as §2
Kidney [19] = test: Biodistribution in kidney of B16F0 tumor bearing C57BL/6J mouse at 0.37-0.74 MBq, iv after 72 hrs; format: ADME, organism-based; settings: in vivo; in short: as §2
Lung [20] = test: Biodistribution in lung of B16F0 tumor bearing C57BL/6J mouse at 0.37-0.74 MBq, iv after 1 hr; format: ADME, organism-based; settings: in vivo; in short: as §2
Lung [21] = test: Biodistribution in lung of B16F0 tumor bearing C57BL/6J mouse at 0.37-0.74 MBq, iv after 6 hrs; format: ADME, organism-based; settings: in vivo; in short: as §2
Lung [22] = test: Biodistribution in lung of B16F0 tumor bearing C57BL/6J mouse at 0.37-0.74 MBq, iv after 24 hrs; format: ADME, organism-based; settings: in vivo; in short: as §2
Lung [23] = test: Biodistribution in lung of B16F0 tumor bearing C57BL/6J mouse at 0.37-0.74 MBq, iv after 48 hrs; format: ADME, organism-based; settings: in vivo; in short: as §2
Heart [24] = test: Biodistribution in heart of B16F0 tumor bearing C57BL/6J mouse at 0.37-0.74 MBq, iv after 1 hr; format: ADME, organism-based; settings: in vivo; in short: as §2
Heart [25] = test: Biodistribution in heart of B16F0 tumor bearing C57BL/6J mouse at 0.37-0.74 MBq, iv after 6 hrs; format: ADME, organism-based; settings: in vivo; in short: as §2
Heart [26] = test: Biodistribution in heart of B16F0 tumor bearing C57BL/6J mouse at 0.37-0.74 MBq, iv after 24 hrs; format: ADME, organism-based; settings: in vivo; in short: as §2
Heart [27] = test: Biodistribution in heart of B16F0 tumor bearing C57BL/6J mouse at 0.37-0.74 MBq, iv after 48 hrs; format: ADME, organism-based; settings: in vivo; in short: as §2
Heart [28] = test: Biodistribution in heart of B16F0 tumor bearing C57BL/6J mouse at 0.37-0.74 MBq, iv after 72 hrs; format: ADME, organism-based; settings: in vivo; in short: as §2
Brain [29] = test: Biodistribution in brain of B16F0 tumor bearing C57BL/6J mouse at 0.37-0.74 MBq, iv after 1 hr; format: ADME, organism-based; settings: in vivo; in short: as §2
Brain [30] = test: Biodistribution in brain of B16F0 tumor bearing C57BL/6J mouse at 0.37-0.74 MBq, iv after 6 hrs; format: ADME, organism-based; settings: in vivo; in short: as §2
Brain [31] = test: Biodistribution in brain of B16F0 tumor bearing C57BL/6J mouse at 0.37-0.74 MBq, iv after 24 hrs; format: ADME, organism-based; settings: in vivo; in short: as §2
Brain [32] = test: Biodistribution in brain of B16F0 tumor bearing C57BL/6J mouse at 0.37-0.74 MBq, iv after 48 hrs; format: ADME, organism-based; settings: in vivo; in short: as §2
Blood [33] = test: Biodistribution in blood of B16F0 tumor bearing C57BL/6J mouse at 0.37-0.74 MBq, iv after 1 hr; format: ADME, organism-based; settings: in vivo; in short: as §2
Blood [34] = test: Biodistribution in blood of B16F0 tumor bearing C57BL/6J mouse at 0.37-0.74 MBq, iv after 6 hrs; format: ADME, organism-based; settings: in vivo; in short: as §2
Blood [35] = test: Biodistribution in blood of B16F0 tumor bearing C57BL/6J mouse at 0.37-0.74 MBq, iv after 48 hrs; format: ADME, organism-based; settings: in vivo; in short: as §2
Blood [36] = test: Biodistribution in blood of B16F0 tumor bearing C57BL/6J mouse at 0.37-0.74 MBq, iv after 72 hrs; format: ADME, organism-based; settings: in vivo; in short: as §2

Sequence of Sigma non-opioid intracellular receptor 1 (Q60492 whole entry): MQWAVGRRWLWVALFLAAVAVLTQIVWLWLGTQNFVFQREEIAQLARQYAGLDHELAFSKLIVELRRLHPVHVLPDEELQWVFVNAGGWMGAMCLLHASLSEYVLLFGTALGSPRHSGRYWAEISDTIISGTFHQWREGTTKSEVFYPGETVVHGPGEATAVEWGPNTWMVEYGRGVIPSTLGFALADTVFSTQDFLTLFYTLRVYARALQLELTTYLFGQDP

SMILES: COc1cc(NC(C)=O)c(I)cc1C(=O)NCCCCN(C)C(C)C
- Ki [1]: 5200 nM
- Ki [2]: 5400 nM
- logD [3]: 0.75

SMILES: CCN(CC)CCNC(=O)c1cc(I)c(NC(C)=O)cc1OC
- Ki [1]: 1650 nM
- Ki [2]: > 100000 nM
- logD [3]: 1.54

SMILES: CCCN(CCC)CCCCNC(=O)c1ccc(I)cc1
- Ki [1]: 1300 nM
- Ki [2]: 1000 nM
- logD [3]: 2.46

SMILES: CCN(CC)CCNC(=O)c1cc([123I])c(NC(C)=O)cc1OC
- Drug uptake (Blood [4]): 0.08 % ID/g
- Drug uptake [5]: 9.6 % ID/g
- Drug uptake [6]: 8.5 % ID/g
- Drug uptake [7]: 5.2 % ID/g
- Drug uptake [8]: 3.4 % ID/g
- Drug uptake [9]: 2.2 % ID/g
- Drug uptake (Liver [10]): 9 % ID/g
- Drug uptake (Liver [11]): 2.3 % ID/g
- Drug uptake (Liver [12]): 1.1 % ID/g
- Drug uptake (Liver [13]): 0.51 % ID/g
- Drug uptake (Liver [14]): 0.28 % ID/g
- Drug uptake (Kidney [15]): 2.3 % ID/g
- Drug uptake (Kidney [16]): 0.44 % ID/g
- Drug uptake (Kidney [17]): 0.08 % ID/g
- Drug uptake (Kidney [18]): 0.04 % ID/g
- Drug uptake (Kidney [19]): 0.06 % ID/g
- Drug uptake (Lung [20]): 1.3 % ID/g
- Drug uptake (Lung [21]): 0.4 % ID/g
- Drug uptake (Lung [22]): 0.09 % ID/g
- Drug uptake (Lung [23]): 0.07 % ID/g
- Drug uptake (Heart [24]): 0.79 % ID/g
- Drug uptake (Heart [25]): 0.31 % ID/g
- Drug uptake (Heart [26]): 0.12 % ID/g
- Drug uptake (Heart [27]): 0.07 % ID/g
- Drug uptake (Heart [28]): 0.18 % ID/g
- Drug uptake (Brain [29]): 0.13 % ID/g
- Drug uptake (Brain [30]): 0.02 % ID/g
- Drug uptake (Brain [31]): 0.01 % ID/g
- Drug uptake (Brain [32]): 0.01 % ID/g
- Drug uptake (Blood [33]): 0.98 % ID/g
- Drug uptake (Blood [34]): 0.35 % ID/g
- Drug uptake (Blood [35]): 0.03 % ID/g
- Drug uptake (Blood [36]): 0.06 % ID/g

SMILES: CCN(CC)CCNC(=O)c1cc(I)c(NS(C)(=O)=O)cc1OC
- Ki [1]: 800 nM
- Ki [2]: 45000 nM
- logD [3]: 0.82

SMILES: CCN(CC)CCNC(=O)c1cc(I)c(NS(=O)(=O)c2ccc(C)cc2)cc1OC
- Ki [1]: 650 nM
- Ki [2]: > 100000 nM
- logD [3]: 1.95

SMILES: COc1cc(NC(C)=O)c([123I])cc1C(=O)NCCCCN(C)C(C)C
- Drug uptake (Blood [4]): 0.02 % ID/g
- Drug uptake [5]: 5.5 % ID/g
- Drug uptake [6]: 6 % ID/g
- Drug uptake [7]: 3.7 % ID/g
- Drug uptake (Liver [10]): 9.5 % ID/g
- Drug uptake (Liver [11]): 1.5 % ID/g
- Drug uptake (Liver [12]): 0.42 % ID/g
- Drug uptake (Kidney [15]): 5.7 % ID/g
- Drug uptake (Kidney [16]): 0.69 % ID/g
- Drug uptake (Kidney [17]): 0.06 % ID/g
- Drug uptake (Lung [20]): 1.5 % ID/g
- Drug uptake (Lung [21]): 0.5 % ID/g
- Drug uptake (Lung [22]): 0.06 % ID/g
- Drug uptake (Heart [24]): 0.84 % ID/g
- Drug uptake (Heart [25]): 0.3 % ID/g
- Drug uptake (Heart [26]): 0.07 % ID/g
- Drug uptake (Brain [29]): 0.07 % ID/g
- Drug uptake (Brain [30]): 0.03 % ID/g
- Drug uptake (Brain [31]): 0.07 % ID/g
- Drug uptake (Blood [33]): 1.3 % ID/g
- Drug uptake (Blood [34]): 0.68 % ID/g
